# System: U2OS
# Assay: Multiplex assay against U2OS
# Type: toxicity, cell-based
# Conditions: human
# Outline: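 Phenotypes for tubulin, mitochondrial mass and membrane permeability are expressed as per cents of healthy-nucleus cells. Cells were stained live at seeding with Hoechst33342, BioTracker Green Microtubule Cytoskeleton Dye, MitoTracker Red and Annexin V Alexa Fluor 680, then imaged after compound addition on a CQ1 microscope at 37°C and 5% CO2. Machine-learning gating in CellPathfinder separated Hoechst high-intensity objects from normal cells, divided normal cells by nuclear state (healthy, pyknosed, fragmented) and divided pyknosed cells into mitotic or apoptotic.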
# [1] = 12 h, 1 µM, compound concentration 1 uM, replicate 1
# [2] = 12 h, 1 µM, compound concentration 1 uM, replicate 2
# [3] = 12 h, 10 µM, compound concentration 10 uM, replicate 1
# [4] = 12 h, 10 µM, compound concentration 10 uM, replicate 2
# [5] = 24 h, 1 µM, compound concentration 1 uM, replicate 1
# [6] = 24 h, 1 µM, compound concentration 1 uM, replicate 2
# [7] = 24 h, 10 µM, compound concentration 10 uM, replicate 1
# [8] = 24 h, 10 µM, compound concentration 10 uM, replicate 2
# [9] = 48 h, 1 µM, compound concentration 1 uM, replicate 1
# [10] = 48 h, 1 µM, compound concentration 1 uM, replicate 2
# [11] = 48 h, 10 µM, compound concentration 10 uM, replicate 1
# [12] = 48 h, 10 µM, compound concentration 10 uM, replicate 2
smiles,measurement,setting,value
O=C(NCCNCC(O)COc1ccc(O)cc1)N1CCOCC1.O=C(NCCNCC(O)COc1ccc(O)cc1)N1CCOCC1.O=C(O)/C=C/C(=O)O (stereo not drawn) [XAMOTEROL FUMARATE],Population Apoptotic (%),[1],71%
same,Population Fragmented Nuclei (%),[1],27%
same,Population Healthy Nuclei (%),[1],66%
same,Population Hoechst High Intensity Objects (%),[1],2%
same,Population Membrane Permeable-Phenotype (%),[1],6%
same,Population Mitochondria Different-Phenotype (%),[1],1%
same,Population Mitotic Cells (%),[1],28%
same,Population Normal (%),[1],97%
same,Population Pyknosed Nuclei (%),[1],5%
same,Population Tubulin-Different-Phenotype (%),[1],2%
same,Total Cell Count,[1],265
same,Population Apoptotic (%),[2],83%
same,Population Fragmented Nuclei (%),[2],19%
same,Population Healthy Nuclei (%),[2],68%
same,Population Hoechst High Intensity Objects (%),[2],3%
same,Population Membrane Permeable-Phenotype (%),[2],13%
same,Population Mitotic Cells (%),[2],16%
same,Population Normal (%),[2],96%
same,Population Pyknosed Nuclei (%),[2],11%
same,Population Tubulin-Different-Phenotype (%),[2],5%
same,Total Cell Count,[2],110
same,Population Apoptotic (%),[3],92%
same,Population Fragmented Nuclei (%),[3],28%
same,Population Healthy Nuclei (%),[3],60%
same,Population Hoechst High Intensity Objects (%),[3],0%
same,Population Membrane Permeable-Phenotype (%),[3],6%
same,Population Mitochondria Different-Phenotype (%),[3],2%
same,Population Mitotic Cells (%),[3],7%
same,Population Normal (%),[3],99%
same,Population Pyknosed Nuclei (%),[3],11%
same,Population Tubulin-Different-Phenotype (%),[3],4%
same,Total Cell Count,[3],239
same,Population Apoptotic (%),[4],100%
same,Population Fragmented Nuclei (%),[4],15%
same,Population Healthy Nuclei (%),[4],73%
same,Population Hoechst High Intensity Objects (%),[4],4%
same,Population Membrane Permeable-Phenotype (%),[4],4%
same,Population Mitochondria Different-Phenotype (%),[4],3%
same,Population Mitotic Cells (%),[4],0%
same,Population Normal (%),[4],95%
same,Population Tubulin-Different-Phenotype (%),[4],7%
same,Total Cell Count,[4],118
same,Population Apoptotic (%),[5],85%
same,Population Fragmented Nuclei (%),[5],24%
same,Population Healthy Nuclei (%),[5],68%
same,Population Hoechst High Intensity Objects (%),[5],0%
same,Population Membrane Permeable-Phenotype (%),[5],5%
same,Population Mitochondria Different-Phenotype (%),[5],0%
same,Population Mitotic Cells (%),[5],15%
same,Population Normal (%),[5],99%
same,Population Pyknosed Nuclei (%),[5],6%
same,Population Tubulin-Different-Phenotype (%),[5],1%
same,Total Cell Count,[5],312
same,Population Apoptotic (%),[6],80%
same,Population Fragmented Nuclei (%),[6],18%
same,Population Healthy Nuclei (%),[6],69%
same,Population Hoechst High Intensity Objects (%),[6],1%
same,Population Membrane Permeable-Phenotype (%),[6],10%
same,Population Mitochondria Different-Phenotype (%),[6],4%
same,Population Mitotic Cells (%),[6],20%
same,Population Normal (%),[6],98%
same,Population Pyknosed Nuclei (%),[6],11%
same,Population Tubulin-Different-Phenotype (%),[6],5%
same,Total Cell Count,[6],129
same,Population Apoptotic (%),[7],89%
same,Population Fragmented Nuclei (%),[7],22%
same,Population Healthy Nuclei (%),[7],66%
same,Population Hoechst High Intensity Objects (%),[7],1%
same,Population Membrane Permeable-Phenotype (%),[7],6%
same,Population Mitochondria Different-Phenotype (%),[7],2%
same,Population Mitotic Cells (%),[7],10%
same,Population Normal (%),[7],98%
same,Population Pyknosed Nuclei (%),[7],10%
same,Population Tubulin-Different-Phenotype (%),[7],2%
same,Total Cell Count,[7],270
same,Population Apoptotic (%),[8],78%
same,Population Fragmented Nuclei (%),[8],16%
same,Population Healthy Nuclei (%),[8],70%
same,Population Mitotic Cells (%),[8],21%
same,Population Pyknosed Nuclei (%),[8],12%
same,Population Tubulin-Different-Phenotype (%),[8],6%
same,Total Cell Count,[8],152
same,Population Apoptotic (%),[9],90%
same,Population Fragmented Nuclei (%),[9],18%
same,Population Healthy Nuclei (%),[9],75%
same,Population Hoechst High Intensity Objects (%),[9],1%
same,Population Membrane Permeable-Phenotype (%),[9],4%
same,Population Mitochondria Different-Phenotype (%),[9],2%
same,Population Mitotic Cells (%),[9],9%
same,Population Normal (%),[9],98%
same,Population Pyknosed Nuclei (%),[9],6%
same,Population Tubulin-Different-Phenotype (%),[9],2%
same,Total Cell Count,[9],472
same,Population Apoptotic (%),[10],91%
same,Population Fragmented Nuclei (%),[10],23%
same,Population Healthy Nuclei (%),[10],62%
same,Population Hoechst High Intensity Objects (%),[10],2%
same,Population Membrane Permeable-Phenotype (%),[10],6%
same,Population Mitochondria Different-Phenotype (%),[10],3%
same,Population Mitotic Cells (%),[10],8%
same,Population Normal (%),[10],97%
same,Population Pyknosed Nuclei (%),[10],13%
same,Population Tubulin-Different-Phenotype (%),[10],4%
same,Total Cell Count,[10],171
same,Population Apoptotic (%),[11],89%
same,Population Fragmented Nuclei (%),[11],18%
same,Population Healthy Nuclei (%),[11],68%
same,Population Hoechst High Intensity Objects (%),[11],1%
same,Population Membrane Permeable-Phenotype (%),[11],2%
same,Population Mitochondria Different-Phenotype (%),[11],1%
same,Population Mitotic Cells (%),[11],10%
same,Population Normal (%),[11],98%
same,Population Pyknosed Nuclei (%),[11],12%
same,Population Tubulin-Different-Phenotype (%),[11],2%
same,Total Cell Count,[11],392
same,Population Apoptotic (%),[12],94%
same,Population Fragmented Nuclei (%),[12],17%
same,Population Healthy Nuclei (%),[12],73%
same,Population Hoechst High Intensity Objects (%),[12],2%
same,Population Membrane Permeable-Phenotype (%),[12],4%
same,Population Mitochondria Different-Phenotype (%),[12],4%
same,Population Mitotic Cells (%),[12],5%
same,Population Normal (%),[12],97%
same,Population Pyknosed Nuclei (%),[12],9%
same,Population Tubulin-Different-Phenotype (%),[12],6%
same,Total Cell Count,[12],206
C[C@@H]1CC(=O)Nc2cccc(-c3ccc4c(c3)c(-c3cnn(C)c3)nn4C)c2N1,Population Apoptotic (%),[1],92%
same,Population Fragmented Nuclei (%),[1],20%
same,Population Healthy Nuclei (%),[1],73%
same,Population Hoechst High Intensity Objects (%),[1],1%
same,Population Membrane Permeable-Phenotype (%),[1],7%
same,Population Mitochondria Different-Phenotype (%),[1],4%
same,Population Mitotic Cells (%),[1],7%
same,Population Normal (%),[1],98%
same,Population Pyknosed Nuclei (%),[1],6%
same,Population Tubulin-Different-Phenotype (%),[1],6%
same,Total Cell Count,[1],233
same,Population Apoptotic (%),[2],88%
same,Population Fragmented Nuclei (%),[2],16%
same,Population Healthy Nuclei (%),[2],75%
same,Population Membrane Permeable-Phenotype (%),[2],5%
same,Population Mitochondria Different-Phenotype (%),[2],2%
same,Population Mitotic Cells (%),[2],11%
same,Population Pyknosed Nuclei (%),[2],7%
same,Population Tubulin-Different-Phenotype (%),[2],2%
same,Total Cell Count,[2],116
same,Population Apoptotic (%),[3],86%
same,Population Fragmented Nuclei (%),[3],29%
same,Population Healthy Nuclei (%),[3],58%
same,Population Hoechst High Intensity Objects (%),[3],2%
same,Population Membrane Permeable-Phenotype (%),[3],11%
same,Population Mitochondria Different-Phenotype (%),[3],11%
same,Population Mitotic Cells (%),[3],13%
same,Population Normal (%),[3],97%
same,Population Pyknosed Nuclei (%),[3],12%
same,Population Tubulin-Different-Phenotype (%),[3],8%
same,Total Cell Count,[3],235
same,Population Apoptotic (%),[4],33%
same,Population Fragmented Nuclei (%),[4],21%
same,Population Healthy Nuclei (%),[4],74%
same,Population Hoechst High Intensity Objects (%),[4],1%
same,Population Membrane Permeable-Phenotype (%),[4],7%
same,Population Mitochondria Different-Phenotype (%),[4],7%
same,Population Mitotic Cells (%),[4],66%
same,Population Normal (%),[4],98%
same,Population Pyknosed Nuclei (%),[4],4%
same,Total Cell Count,[4],76
same,Population Apoptotic (%),[5],95%
same,Population Fragmented Nuclei (%),[5],20%
same,Population Healthy Nuclei (%),[5],71%
same,Population Hoechst High Intensity Objects (%),[5],2%
same,Population Membrane Permeable-Phenotype (%),[5],5%
same,Population Mitochondria Different-Phenotype (%),[5],2%
same,Population Mitotic Cells (%),[5],4%
same,Population Normal (%),[5],97%
same,Population Pyknosed Nuclei (%),[5],7%
same,Population Tubulin-Different-Phenotype (%),[5],2%
same,Total Cell Count,[5],294
same,Population Apoptotic (%),[6],100%
same,Population Fragmented Nuclei (%),[6],22%
same,Population Healthy Nuclei (%),[6],74%
same,Population Hoechst High Intensity Objects (%),[6],1%
same,Population Membrane Permeable-Phenotype (%),[6],1%
same,Population Mitochondria Different-Phenotype (%),[6],1%
same,Population Mitotic Cells (%),[6],0%
same,Population Normal (%),[6],98%
same,Population Pyknosed Nuclei (%),[6],4%
same,Population Tubulin-Different-Phenotype (%),[6],0%
same,Total Cell Count,[6],152
same,Population Apoptotic (%),[7],90%
same,Population Fragmented Nuclei (%),[7],24%
same,Population Healthy Nuclei (%),[7],63%
same,Population Hoechst High Intensity Objects (%),[7],4%
same,Population Membrane Permeable-Phenotype (%),[7],7%
same,Population Mitochondria Different-Phenotype (%),[7],6%
same,Population Mitotic Cells (%),[7],10%
same,Population Normal (%),[7],95%
same,Population Pyknosed Nuclei (%),[7],11%
same,Population Tubulin-Different-Phenotype (%),[7],3%
same,Total Cell Count,[7],266
same,Population Apoptotic (%),[8],83%
same,Population Fragmented Nuclei (%),[8],15%
same,Population Healthy Nuclei (%),[8],78%
same,Population Hoechst High Intensity Objects (%),[8],1%
same,Population Membrane Permeable-Phenotype (%),[8],6%
same,Population Mitochondria Different-Phenotype (%),[8],1%
same,Population Mitotic Cells (%),[8],16%
same,Population Normal (%),[8],98%
same,Population Pyknosed Nuclei (%),[8],6%
same,Population Tubulin-Different-Phenotype (%),[8],4%
same,Total Cell Count,[8],97
same,Population Apoptotic (%),[9],100%
same,Population Fragmented Nuclei (%),[9],19%
same,Population Healthy Nuclei (%),[9],73%
same,Population Hoechst High Intensity Objects (%),[9],1%
same,Population Membrane Permeable-Phenotype (%),[9],4%
same,Population Mitochondria Different-Phenotype (%),[9],2%
same,Population Mitotic Cells (%),[9],0%
same,Population Normal (%),[9],98%
same,Population Pyknosed Nuclei (%),[9],6%
same,Population Tubulin-Different-Phenotype (%),[9],3%
same,Total Cell Count,[9],437
same,Population Fragmented Nuclei (%),[10],13%
same,Population Healthy Nuclei (%),[10],77%
same,Population Membrane Permeable-Phenotype (%),[10],2%
same,Population Pyknosed Nuclei (%),[10],8%
same,Population Tubulin-Different-Phenotype (%),[10],2%
same,Total Cell Count,[10],224
same,Population Apoptotic (%),[11],100%
same,Population Fragmented Nuclei (%),[11],28%
same,Population Healthy Nuclei (%),[11],65%
same,Population Hoechst High Intensity Objects (%),[11],3%
same,Population Membrane Permeable-Phenotype (%),[11],8%
same,Population Mitochondria Different-Phenotype (%),[11],3%
same,Population Mitotic Cells (%),[11],0%
same,Population Normal (%),[11],96%
same,Population Pyknosed Nuclei (%),[11],5%
same,Population Tubulin-Different-Phenotype (%),[11],5%
same,Total Cell Count,[11],394
same,Population Fragmented Nuclei (%),[12],23%
same,Population Healthy Nuclei (%),[12],71%
same,Population Hoechst High Intensity Objects (%),[12],4%
same,Population Membrane Permeable-Phenotype (%),[12],3%
same,Population Mitochondria Different-Phenotype (%),[12],0%
same,Population Normal (%),[12],95%
same,Population Pyknosed Nuclei (%),[12],4%
same,Population Tubulin-Different-Phenotype (%),[12],3%
same,Total Cell Count,[12],149

# From ChEMBL document CHEMBL5058577, “EUbOPEN Chemogenomics Library 2 (Multiplex)” (2022)
